Experimental data: ChEMBL document CHEMBL1129264, “Mercaptoacyl dipeptides as orally active dual inhibitors of angiotensin-converting enzyme and neutral endopeptidase” (1996)
One block for each molecule: values may come before it.

What was measured:
[1] = molecular target: T1, Angiotensin-converting enzyme (Rattus norvegicus) (UniProt P47820); assay: Compound was tested for plasma inhibition of Angiotensin I converting enzyme activity in the conscious rat. Expressed as Inhibition of AI pressor response at 2 hr at a dose of 12.1 mg/kg po; type: organism-based; parameters: dose 12.1 mg/kg
T1 sequence (whole entry): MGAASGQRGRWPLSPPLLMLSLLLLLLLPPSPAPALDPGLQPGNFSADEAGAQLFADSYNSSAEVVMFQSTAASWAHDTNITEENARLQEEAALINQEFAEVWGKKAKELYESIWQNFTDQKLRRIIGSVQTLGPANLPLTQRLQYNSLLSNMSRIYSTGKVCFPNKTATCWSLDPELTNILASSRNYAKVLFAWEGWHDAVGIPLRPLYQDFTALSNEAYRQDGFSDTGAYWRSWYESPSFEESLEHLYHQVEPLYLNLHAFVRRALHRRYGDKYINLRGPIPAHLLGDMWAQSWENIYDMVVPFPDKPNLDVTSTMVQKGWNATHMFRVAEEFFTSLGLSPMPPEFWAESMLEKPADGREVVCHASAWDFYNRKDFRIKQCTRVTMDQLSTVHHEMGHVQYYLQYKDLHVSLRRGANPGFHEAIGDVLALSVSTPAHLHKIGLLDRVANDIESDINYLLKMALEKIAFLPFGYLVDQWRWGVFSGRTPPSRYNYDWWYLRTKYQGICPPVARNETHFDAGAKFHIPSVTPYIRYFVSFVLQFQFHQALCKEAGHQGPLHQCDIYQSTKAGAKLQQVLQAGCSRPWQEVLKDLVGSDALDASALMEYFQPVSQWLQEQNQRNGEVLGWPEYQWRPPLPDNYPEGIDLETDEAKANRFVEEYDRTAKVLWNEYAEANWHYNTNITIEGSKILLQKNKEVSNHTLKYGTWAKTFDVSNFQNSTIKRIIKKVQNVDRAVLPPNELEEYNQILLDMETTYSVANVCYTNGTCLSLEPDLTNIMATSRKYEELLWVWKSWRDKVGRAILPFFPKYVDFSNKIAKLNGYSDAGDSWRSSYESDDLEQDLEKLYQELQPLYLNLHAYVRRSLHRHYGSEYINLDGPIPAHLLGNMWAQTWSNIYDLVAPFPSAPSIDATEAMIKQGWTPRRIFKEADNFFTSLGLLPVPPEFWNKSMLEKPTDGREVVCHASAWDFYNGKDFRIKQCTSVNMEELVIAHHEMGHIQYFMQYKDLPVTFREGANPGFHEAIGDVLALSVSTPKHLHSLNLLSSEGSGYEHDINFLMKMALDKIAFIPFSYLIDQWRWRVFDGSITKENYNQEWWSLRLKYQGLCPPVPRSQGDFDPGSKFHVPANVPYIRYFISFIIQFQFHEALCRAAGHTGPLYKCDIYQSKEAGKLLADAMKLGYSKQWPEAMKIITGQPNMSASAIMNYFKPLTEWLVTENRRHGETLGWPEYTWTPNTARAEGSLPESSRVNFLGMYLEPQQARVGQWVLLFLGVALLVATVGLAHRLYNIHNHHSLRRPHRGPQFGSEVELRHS
How it was run: (§1)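 Male conscious normotensive Sprague-Dawley rats (275-390 g), given femoral arterial and venous catheters under methohexital sodium (75 mg/kg ip) anesthesia. Next day, pressor responses to three angiotensin-I challenges (300 ng/kg iv) recorded by direct arterial pressure. Compound then dosed orally, and AI challenge repeated at set times. Each post-dose response compared with the mean of the three baseline responses, giving % inhibition.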

[2] = molecular target: T1, Angiotensin-converting enzyme (Rattus norvegicus); assay: Compound was tested for plasma inhibition of Angiotensin I converting enzyme activity in the conscious rat. Expressed as Inhibition of AI pressor response at 6 hr at a dose of 12.1 mg/kg po; type: organism-based; parameters: dose 12.1 mg/kg
How it was run: (§2)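 Male conscious normotensive Sprague-Dawley rats (275-390 g), prepared under methohexital sodium (75 mg/kg ip) with femoral arterial and venous catheters. The next day, pressor responses to three angiotensin-I challenges (300 ng/kg iv) were recorded. Compound was then given orally and angiotensin-I challenges were repeated at set times. Percent inhibition is relative to the mean of the three baseline responses.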

[3] = molecular target: T1, Angiotensin-converting enzyme (Rattus norvegicus); assay: Compound was tested for plasma inhibition of Angiotensin I converting enzyme activity in the conscious rat. Expressed as Inhibition of AI pressor response at 4 hr at a dose of 12.1 mg/kg po; type: organism-based; parameters: dose 12.1 mg/kg; how it was run: as §1
[4] = molecular target: T1, Angiotensin-converting enzyme (Rattus norvegicus); assay: Compound was tested for plasma inhibition of Angiotensin I converting enzyme activity in the conscious rat. Expressed as Inhibition of AI pressor response at 1 hr at a dose of 12.1 mg/kg po; type: organism-based; parameters: dose 12.1 mg/kg; how it was run: as §1
[5] = molecular target: T1, Angiotensin-converting enzyme (Rattus norvegicus); assay: Compound was tested for plasma inhibition of Angiotensin I converting enzyme activity in the conscious rat. Expressed as Inhibition of AI pressor response at 1 hr at a dose of 13.7 mg/kg po; type: organism-based; parameters: dose 13.7 mg/kg; how it was run: as §1
[6] = molecular target: T1, Angiotensin-converting enzyme (Rattus norvegicus); assay: Compound was tested for plasma inhibition of Angiotensin I converting enzyme activity in the conscious rat. Expressed as Inhibition of AI pressor response at 2 hr at a dose of 13.7 mg/kg po; type: organism-based; parameters: dose 13.7 mg/kg; how it was run: as §1
[7] = molecular target: T1, Angiotensin-converting enzyme (Rattus norvegicus); assay: Compound was tested for plasma inhibition of Angiotensin I converting enzyme activity in the conscious rat. Expressed as Inhibition of AI pressor response at 4 hr at a dose of 13.7 mg/kg po; type: organism-based; parameters: dose 13.7 mg/kg; how it was run: as §2
[8] = molecular target: T1, Angiotensin-converting enzyme (Rattus norvegicus); assay: Compound was tested for plasma inhibition of Angiotensin I converting enzyme activity in the conscious rat. Expressed as Inhibition of AI pressor response at 6 hr at a dose of 13.7 mg/kg po; type: organism-based; parameters: dose 13.7 mg/kg; how it was run: as §2
[9] = molecular target: T1, Angiotensin-converting enzyme (Rattus norvegicus); assay: Compound was tested for plasma inhibition of Angiotensin I converting enzyme activity in the conscious rat. Expressed as Inhibition of AI pressor response at 4 hr at a dose of 13.5 mg/kg po; type: organism-based; parameters: dose 13.5 mg/kg; how it was run: as §2
[10] = molecular target: T1, Angiotensin-converting enzyme (Rattus norvegicus); assay: Compound was tested for plasma inhibition of Angiotensin I converting enzyme activity in the conscious rat. Expressed as Inhibition of AI pressor response at 6 hr at a dose of 13.5 mg/kg po; type: organism-based; parameters: dose 13.5 mg/kg; how it was run: as §2
[11] = molecular target: T1, Angiotensin-converting enzyme (Rattus norvegicus); assay: Compound was tested for plasma inhibition of Angiotensin I converting enzyme activity in the conscious rat. Expressed as Inhibition of AI pressor response at 1 hr at a dose of 13.5 mg/kg po; type: organism-based; parameters: dose 13.5 mg/kg; how it was run: as §1
[12] = molecular target: T1, Angiotensin-converting enzyme (Rattus norvegicus); assay: Compound was tested for plasma inhibition of Angiotensin I converting enzyme activity in the conscious rat. Expressed as Inhibition of AI pressor response at 2 hr at a dose of 13.5 mg/kg po; type: organism-based; parameters: dose 13.5 mg/kg; how it was run: as §1
[13] = molecular target: T1, Angiotensin-converting enzyme (Rattus norvegicus); assay: Compound was tested for plasma inhibition of Angiotensin I converting enzyme activity in the conscious rat. Expressed as Inhibition of AI pressor response at 4 hr at a dose of 14.5 mg/kg po; type: organism-based; parameters: dose 14.5 mg/kg; how it was run: as §2
[14] = molecular target: T1, Angiotensin-converting enzyme (Rattus norvegicus); assay: Compound was tested for plasma inhibition of Angiotensin I converting enzyme activity in the conscious rat. Expressed as Inhibition of AI pressor response at 6 hr at a dose of 14.5 mg/kg po; type: organism-based; parameters: dose 14.5 mg/kg; how it was run: as §2
[15] = molecular target: T1, Angiotensin-converting enzyme (Rattus norvegicus); assay: Compound was tested for plasma inhibition of Angiotensin I converting enzyme activity in the conscious rat. Expressed as Inhibition of AI pressor response at 2 hr at a dose of 14.5 mg/kg po; type: organism-based; parameters: dose 14.5 mg/kg; how it was run: as §1
[16] = molecular target: T1, Angiotensin-converting enzyme (Rattus norvegicus); assay: Compound was tested for plasma inhibition of Angiotensin I converting enzyme activity in the conscious rat. Expressed as Inhibition of AI pressor response at 1 hr at a dose of 14.5 mg/kg po; type: organism-based; parameters: dose 14.5 mg/kg; how it was run: as §1
Rattus norvegicus [17] = assay: Plasma ANF Concentration in the Conscious Rat at a dose of 11.7(po)mg/kg at 1 h; type: functional
How it was run: (§3)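 Male Sprague-Dawley rats (275-390 g) received femoral artery and vein catheters under ketamine (150 mg/kg)/acepromazine and recovered for 24 h, tethered, before study conscious. ratANF(99-126) was infused at 450 ng/kg/min iv for 5 h. Baseline blood was drawn at 60 min into the infusion, then compound was given po.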

[18] = molecular target: T1, Angiotensin-converting enzyme (Rattus norvegicus); assay: Compound was tested for plasma inhibition of Angiotensin I converting enzyme activity in the conscious rat. Expressed as Inhibition of AI pressor response at 4 hr at a dose of 11.7 mg/kg po; type: organism-based; parameters: dose 11.7 mg/kg; how it was run: as §1
[19] = molecular target: T1, Angiotensin-converting enzyme (Rattus norvegicus); assay: Compound was tested for plasma inhibition of Angiotensin I converting enzyme activity in the conscious rat. Expressed as Inhibition of AI pressor response at 6 hr at a dose of 11.7 mg/kg po; type: organism-based; parameters: dose 11.7 mg/kg; how it was run: as §2
Rattus norvegicus [20] = assay: Plasma ANF Concentration in the Conscious Rat at a dose of 11.7(po)mg/kg at 2 h; type: functional; how it was run: as §3
[21] = molecular target: T1, Angiotensin-converting enzyme (Rattus norvegicus); assay: Compound was tested for plasma inhibition of Angiotensin I converting enzyme activity in the conscious rat. Expressed as Inhibition of AI pressor response at 2 hr at a dose of 11.7 mg/kg po; type: organism-based; parameters: dose 11.7 mg/kg; how it was run: as §1
Rattus norvegicus [22] = assay: Plasma ANF Concentration in the Conscious Rat at a dose of 11.7(po)mg/kg at 0.5 h; type: functional; how it was run: as §3
[23] = molecular target: T1, Angiotensin-converting enzyme (Rattus norvegicus); assay: Compound was tested for plasma inhibition of Angiotensin I converting enzyme activity in the conscious rat. Expressed as Inhibition of AI pressor response at 1 hr at a dose of 11.7 mg/kg po; type: organism-based; parameters: dose 11.7 mg/kg; how it was run: as §1
Rattus norvegicus [24] = assay: Plasma ANF Concentration in the Conscious Rat at a dose of 11.7(po)mg/kg at 4 h; type: functional; how it was run: as §3

SMILES: CCOC(=O)Oc1ccc(C[C@H](NC(=O)C2(NC(=O)[C@H](SC(C)=O)C(C)C)CCCC2)C(=O)OCC)cc1
- inhibition [9]: 25%
- inhibition [10]: 21%
- inhibition [11]: 24%
- inhibition [12]: 28%

SMILES: CCOC(=O)CC(=O)Oc1ccc(C[C@H](NC(=O)C2(NC(=O)[C@H](SC(C)=O)C(C)C)CCCC2)C(=O)OCC)cc1
- inhibition [13]: 82%
- inhibition [14]: 73%
- inhibition [15]: 78%
- inhibition [16]: 88%

SMILES: COC(=O)[C@H](Cc1ccc(OC)cc1)NC(=O)C1(NC(=O)[C@H](SC(C)=O)C(C)C)CCCC1
- Control (Rattus norvegicus [17]): 337%
- inhibition [18]: 87%
- inhibition [19]: 78%
- Control (Rattus norvegicus [20]): 263%
- inhibition [21]: 90%
- Control (Rattus norvegicus [22]): 279%
- inhibition [23]: 97%
- Control (Rattus norvegicus [24]): 342%

Further lines, results first:

- inhibition [1]: 85%
- inhibition [2]: 78%
- inhibition [3]: 81%
- inhibition [4]: 67%
SMILES: CC(=O)S[C@@H](C(=O)NC1(C(=O)N[C@@H](Cc2ccc(O)cc2)C(=O)OC(C)C)CCCC1)C(C)C

- inhibition [5]: 57%
- inhibition [6]: 49%
- inhibition [7]: 38%
- inhibition [8]: 27%
SMILES: CCCCOC(=O)[C@H](Cc1ccc(O)cc1)NC(=O)C1(NC(=O)[C@H](SC(=O)C2CCCC2)C(C)C)CCCC1

- inhibition [1]: 69%
- inhibition [2]: 19%
- inhibition [3]: 37%
- inhibition [4]: 74%
SMILES: CCCOC(=O)[C@H](Cc1ccc(O)cc1)NC(=O)C1(NC(=O)[C@H](SC(C)=O)C(C)C)CCCC1
